In brackets after ≈: the same amount, converted by molar mass.
Key:
[1] = Antibacterial activity against Bacillus subtilis subsp. subtilis assessed as growth inhibiiton after 18 hrs; type: functional
In short: (§1)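 Broth dilution in LB, start OD600 0.03, compounds predissolved in DMSO (max 1% final), serial dilutions 0.02–100 µg/mL tested in duplicate. Incubation 18 h, 37 °C, 50 rpm (200 rpm for PAO1). OD read at start and after incubation. MIC is the lowest concentration with no detectable growth. Values are means of two independent runs, three if MIC <10 µg/mL.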

Staphylococcus aureus = test: Antibacterial activity against Staphylococcus aureus subsp. aureus Newman assessed as growth inhibiiton after 18 hrs; type: functional; in short: as §1
[2] = Inhibition of Escherichia coli RNAP assessed as incorporation of [5,6-3H]UTP preincubated for 10 mins followed by DNA template and ATP, CTP, GTP, UTP, [5,6-3H]UTP addition measured after 10 mins by scintillation counting analysis
In short: (§2)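 Purchased E. coli RNAP holoenzyme (1 unit, 0.5 µg) with 40 mM Tris-HCl pH 7.5, 150 mM KCl, 10 mM MgCl2, 10 mM DTT, 0.1% CHAPS, RNase inhibitor and compound in 2% DMSO final, preincubated 10 min at 25 °C. Reaction started with religated pcDNA3.1 template (3500 ng), 400 µM ATP/CTP/GTP, 100 µM UTP and 60 nCi [3H]-UTP, then run 10 min at 37 °C. TCA-precipitated RNA counted by scintillation and compared with DMSO controls.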

Pseudomonas aeruginosa = test: Antibacterial activity against Pseudomonas aeruginosa PAO1 assessed as growth inhibiiton after 18 hrs; type: functional; conditions: PAO1, 18 h; in short: as §1
Escherichia coli [3] = test: Antibacterial activity against Escherichia coli expressing ToLC mutant assessed as growth inhibiiton after 18 hrs; type: functional
In short: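 E. coli TolC (efflux-defective) in LB, start OD600 0.03, compounds predissolved in DMSO (max 1% final); serial dilutions, final 0.02–100 µg/mL, each concentration in duplicate. OD read at compound addition and after 18 h at 37 °C, 50 rpm. MIC = lowest concentration with no detectable growth; mean of two independent runs (three if MIC < 10 µg/mL).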

Escherichia coli [4] = test: Antibacterial activity against Escherichia coli K-12 assessed as growth inhibiiton after 18 hrs; type: functional; conditions: K-12, 18 h; in short: as §1
Escherichia coli [5] = test: Inhibition of Escherichia coli RNAP assessed as incorporation of [5,6-3H]UTP at 100 uM preincubated for 10 mins followed by DNA template and ATP, CTP, GTP, UTP, [5,6-3H]UTP addition measured after 10 mins by scintillation counting analysis relative to control; in short: as §2
Escherichia coli [6] = test: Reduction of resistance frequencies in Escherichia coli expressing ToLC mutant at 2 x MIC after 16 hrs relative to rifampicin, myxopyronin; type: functional
In short: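 E. coli TolC cell count per mL set by plating dilutions on LB agar and counting colonies. […] Resistance frequency derived from the threshold inoculum at which growth (resistance) appeared.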

Escherichia coli [7] = test: Inhibition of Escherichia coli RNAP assessed as incorporation of [5,6-3H]UTP at 25 uM preincubated for 10 mins followed by DNA template and ATP, CTP, GTP, UTP, [5,6-3H]UTP addition measured after 10 mins by scintillation counting analysis relative to control; in short: as §2
Escherichia coli [8] = test: Inhibition of Escherichia coli RNAP assessed as incorporation of [5,6-3H]UTP at 50 uM preincubated for 10 mins followed by DNA template and ATP, CTP, GTP, UTP, [5,6-3H]UTP addition measured after 10 mins by scintillation counting analysis relative to control; in short: as §2
Escherichia coli [9] = test: Inhibition of RNAP in Escherichia coli expressing ToLC mutant assessed as reduction of RNA level at 100 uM after 40 mins by whole cell assay in presence of [3H]-uridine relative to control
In short: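 E. coli TolC grown in LB. 3H-uridine (1 µCi/mL) added in log phase, 3 min before compound (100 µM, 0.5% DMSO). 300 µL culture harvested 40 min later and precipitated with 2 volumes of 10% TCA for 45 min at 4 °C. Precipitate collected on glass-fibre filters and radioactivity counted.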

Row | SMILES | MIC [1] [µg/mL] | MIC (Staphylococcus aureus) [µg/mL] | IC50 [2] [µM] | pIC50 [2] | MIC (Pseudomonas aeruginosa) [µg/mL] | MIC (Escherichia coli [3]) [µg/mL] | MIC (Escherichia coli [4]) [µg/mL] | further results
1 | CCN(Cc1ccccc1)C(=O)Nc1cc(-c2ccc(Cl)cc2Cl)sc1C(=O)O | 10 (≈ 22.3 µM) | 12 (≈ 26.7 µM) | 32 | 4.49 | > 50 | 8 (≈ 17.8 µM) | > 50 | –
2 | CCCC/C(C)=C/C=C(\C)C(=O)c1c(O)cc([C@H](C)CC/C=C/NC(=O)OC)oc1=O [MYXOPYRONIN B] | 0.9 (≈ 2.09 µM) | 0.5 (≈ 1.16 µM) | 0.35 | – | > 25 | 0.8 (≈ 1.85 µM) | > 25 | –
3 | NC(=O)Nc1cc(-c2ccc(Cl)c(Cl)c2)sc1C(=O)O | – | – | – | – | – | > 25 | – | inhibition (Escherichia coli [5]): 26%
4 | CCN(Cc1ccccc1)C(=O)Nc1cc(-c2cccc([N+](=O)[O-])c2)sc1C(=O)O | – | – | 80 | 4.1 | – | 22 (≈ 51.7 µM) | – | –
5 | CCCCN(Cc1ccccc1)C(=O)Nc1cc(-c2ccc(Cl)c(Cl)c2)sc1C(=O)O | > 50 | > 50 | 9 | – | > 50 | > 50 | > 50 | –
6 | O=C(O)c1sc(-c2ccc(Cl)c(Cl)c2)cc1NC(=O)N(Cc1ccccc1)Cc1ccccc1 | > 25 | 3 (≈ 5.87 µM) | 6 | – | > 25 | > 25 | > 25 | –
7 | CC(C)NC(=O)Nc1cc(-c2ccc(Cl)c(Cl)c2)sc1C(=O)O | – | – | – | – | – | 15 (≈ 40.2 µM) | – | inhibition (Escherichia coli [5]): 26%
8 | CN(Cc1ccccc1)C(=O)Nc1cc(-c2ccc(Cl)c(Cl)c2)sc1C(=O)O | – | – | – | – | – | 5 (≈ 11.5 µM) | – | inhibition (Escherichia coli [5]): 12%
9 | CCN(Cc1ccccc1)C(=O)Nc1cc(-c2ccc(Cl)cc2)sc1C(=O)O | – | – | 75 | 4.12 | – | 11 (≈ 26.5 µM) | – | –
10 | CCCCCNC(=O)Nc1cc(-c2ccc(Cl)c(Cl)c2)sc1C(=O)O | 8 (≈ 19.9 µM) | > 25 | 35 | – | > 25 | 10 (≈ 24.9 µM) | > 25 | –
11 | CCN(Cc1ccccc1)C(=O)Nc1cc(-c2ccc(Cl)c(CCCCNC(=O)OC)c2)sc1C(=O)O | – | – | 20 | – | – | 25 (≈ 45.9 µM) | – | –
12 | CCN(Cc1ccccc1)C(=O)Nc1cc(-c2cc(Cl)ccc2Cl)sc1C(=O)O | – | – | 35 | 4.46 | – | 9 (≈ 20 µM) | – | –
13 | CCN(Cc1ccccc1)C(=O)Nc1cc(-c2ccc(OC(F)(F)F)cc2)sc1C(=O)O | 20 (≈ 43.1 µM) | 9 (≈ 19.4 µM) | 45 | 4.35 | > 100 | 21 (≈ 45.2 µM) | > 100 | –
14 | CCN(Cc1ccccc1)C(=O)Nc1cc(-c2ccccc2)sc1C(=O)O | – | – | 292 | 3.52 | – | 17 (≈ 44.7 µM) | – | –
15 | CCCCNC(=O)Nc1cc(-c2ccc(Cl)c(Cl)c2)sc1C(=O)O | – | – | 91 | – | – | 13 (≈ 33.6 µM) | – | –
16 | CCN(Cc1ccccc1)C(=O)Nc1cc(-c2ccc(OC)cc2)sc1C(=O)O | – | – | 240 | 3.62 | – | 15 (≈ 36.5 µM) | – | –
17 | O=C(Nc1ccccc1)Nc1cc(-c2ccc(Cl)c(Cl)c2)sc1C(=O)O | 12 (≈ 29.5 µM) | 6 (≈ 14.7 µM) | 25 | – | > 50 | 12 (≈ 29.5 µM) | > 50 | –
18 | CCN(Cc1ccccc1)C(=O)Nc1cc(-c2ccc(C)cc2)sc1C(=O)O | – | – | 137 | 3.86 | – | 21 (≈ 53.2 µM) | – | –
19 | CO[C@H]1/C=C/O[C@@]2(C)Oc3c(C)c(O)c4c(O)c(c(/C=N/N5CCN(C)CC5)c(O)c4c3C2=O)NC(=O)/C(C)=C\C=C\[C@H](C)[C@H](O)[C@@H](C)[C@@H](O)[C@@H](C)[C@H](OC(C)=O)[C@@H]1C [RIFAMPIN] | 4.8 (≈ 5.83 µM) | 0.02 (≈ 0.0243 µM) | 0.03 | – | 13 (≈ 15.8 µM) | 5 (≈ 6.08 µM) | 7 (≈ 8.51 µM) | –
20 | CCN(Cc1ccccc1)C(=O)Nc1cc(-c2cc(Cl)cc(Cl)c2)sc1C(=O)O | – | – | 25 | 4.6 | – | – | – | –

Row | SMILES | MIC [1] [µg/mL] | MIC (Staphylococcus aureus) [µg/mL] | IC50 [2] [µM] | pIC50 [2] | MIC (Pseudomonas aeruginosa) [µg/mL] | MIC (Escherichia coli [3]) [µg/mL] | MIC (Escherichia coli [4]) [µg/mL] | further results
21 | CCN(Cc1ccccc1)C(=O)Nc1cc(-c2ccc(C(F)(F)F)cc2)sc1C(=O)O | – | – | 51 | 4.29 | – | 21 (≈ 46.8 µM) | – | –
22 | CCCCN(CCc1ccccc1)C(=O)Nc1cc(-c2ccc(Cl)c(Cl)c2)sc1C(=O)O | – | – | 7 | – | – | > 25 | – | –
23 | CCCN(Cc1ccccc1)C(=O)Nc1cc(-c2ccc(Cl)c(Cl)c2)sc1C(=O)O | – | – | 14 | – | – | > 25 | – | –
24 | CCCCCCNC(=O)Nc1cc(-c2ccc(Cl)c(Cl)c2)sc1C(=O)O | – | – | 19 | – | – | > 25 | – | –
25 | CCN(Cc1ccccc1)C(=O)Nc1cc(-c2ccc(C#N)cc2)sc1C(=O)O | – | – | 133 | 3.88 | – | 25 (≈ 61.7 µM) | – | –
26 | CCN(Cc1ccccc1)C(=O)Nc1cc(-c2ccc([N+](=O)[O-])cc2)sc1C(=O)O | – | – | 73 | 4.14 | – | 23 (≈ 54.1 µM) | – | –
27 | O=C(NCc1ccccc1)Nc1cc(-c2ccc(Cl)c(Cl)c2)sc1C(=O)O | – | – | 45 | – | – | 10 (≈ 23.7 µM) | – | –
28 | O=C(NCCc1ccccc1)Nc1cc(-c2ccc(Cl)c(Cl)c2)sc1C(=O)O | 7 (≈ 16.1 µM) | 6 (≈ 13.8 µM) | 26 | – | > 25 | 8 (≈ 18.4 µM) | > 25 | –
29 | CCN(Cc1ccccc1)C(=O)Nc1cc(-c2ccc(Cl)c(C(F)(F)F)c2)sc1C(=O)O | 20 (≈ 41.4 µM) | 5 (≈ 10.4 µM) | 21 | 4.68 | > 50 | 12 (≈ 24.8 µM) | > 50 | –
30 | CCN(Cc1ccccc1)C(=O)Nc1cc(-c2cccc(C(F)(F)F)c2)sc1C(=O)O | – | – | 53 | 4.28 | – | 38 (≈ 84.7 µM) | – | –
31 | CCCN(CCc1ccccc1)C(=O)Nc1cc(-c2ccc(Cl)c(Cl)c2)sc1C(=O)O | – | – | 12 | – | – | > 25 | – | –
32 | CN(C(=O)Nc1cc(-c2ccc(Cl)c(Cl)c2)sc1C(=O)O)c1ccccc1 | – | – | 45 | – | – | 9 (≈ 21.4 µM) | – | –
33 | CCN(Cc1ccccc1)C(=O)Nc1cc(-c2cccc(Cl)c2)sc1C(=O)O | 12 (≈ 28.9 µM) | 21 (≈ 50.6 µM) | 72 | 4.14 | > 100 | 9 (≈ 21.7 µM) | > 100 | fold change (FC) (Escherichia coli [6]): >500
34 | O=C(Nc1ccccc1)Nc1sc2c(c1C(=O)O)CCCCCC2 | – | – | – | – | – | > 25 | – | inhibition (Escherichia coli [7]): 3%
35 | CCOC(=O)c1c(NC(=O)Nc2ccccc2)sc2c1CCCCCC2 [UREIDOTHIOPHENE] | – | – | – | – | – | – | – | inhibition (Escherichia coli [8]): 2%
36 | CCN(C(=O)Nc1cc(-c2ccc(Cl)c(Cl)c2)sc1C(=O)O)c1ccccc1 | – | – | 36 | – | – | 16 (≈ 36.8 µM) | – | –
37 | CC(C)(C)OC(=O)c1c(NC(=O)Nc2ccccc2)sc2c1CCCCCC2 | – | – | – | – | – | 33 (≈ 82.4 µM) | – | inhibition (Escherichia coli [5]): 4%
38 | CCN(Cc1ccccc1)C(=O)Nc1cc(-c2ccc(Cl)cc2)sc1C(=O)OC | – | – | – | – | – | > 25 | – | inhibition (Escherichia coli [7]): 2%
39 | CCCCN(C(=O)Nc1cc(-c2ccc(Cl)c(Cl)c2)sc1C(=O)O)c1ccccc1 | – | – | 14 | – | – | > 25 | – | –
40 | CCN(Cc1ccccc1)C(=O)Nc1cc(-c2ccc(Cl)c(Cl)c2)sc1C(=O)O | 11 (≈ 24.5 µM) | 8 (≈ 17.8 µM) | 22 | 4.66 | > 25 | 10 (≈ 22.3 µM) | > 25 | inhibition (Escherichia coli [9]): 60%

Source: ChEMBL document CHEMBL2401619, “Novel small molecule inhibitors targeting the "switch region" of bacterial RNAP: structure-based optimization of a virtual screening hit” (Eur J Med Chem, 2013)
